# ChEMBL document CHEMBL4177531, “Cytotoxic Naphthoquinone and Azaanthraquinone Derivatives from an Endophytic Fusarium solani” (J Nat Prod, 2017)
# Experiments:
# MIA PaCa-2 = assay: Cytotoxicity against human MIAPaCa2 cells assessed as reduction in cell viability incubated for 96 hrs by MTT assay; type: functional, cell-based; settings: MIA PaCa-2, 96 h
# Outline: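 Pancreatic adenocarcinoma MIA PaCa2 cells were cultured in DMEM plus 2 mM L-glutamine and 10% FBS at 37 °C, 5% CO2. Cells were seeded at 5000–20 000 per well and rested 24 h, then dosed in triplicate for 96 h continuous exposure, with doxorubicin as positive control. Read-out was MTT absorbance at 570 nm; IC50 was derived by dose–response analysis.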
# HeLa = assay: Cytotoxicity against human HeLa cells assessed as reduction in cell viability incubated for 96 hrs by MTT assay; type: functional, cell-based
# Outline: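 HeLa monolayers kept in DMEM with 10% v/v FBS and 2 mM L-glutamine at 37 °C under humidified 5% CO2. Cells were seeded at 5000–20 000 per well and preincubated 24 h. Compound was added in triplicate, with doxorubicin as positive control. After 96 h continuous exposure, viability was read by MTT absorbance at 570 nm. IC50 came from dose–response analysis.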
# WI-38 = assay: Cytotoxicity against human WI38 cells assessed as reduction in cell viability incubated for 96 hrs by MTT assay; type: cell-based; settings: WI-38, 96 h
# Outline: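 WI 38 cells were grown in DMEM with 2 mM L-glutamine, 1× nonessential amino acids, 1% penicillin–streptomycin and 15% FBS at 37 °C, 5% CO2. Cells were plated at 5000–20 000 per well, then 24 h later dosed in triplicate and exposed continuously for 96 h. Read-out was MTT absorbance at 570 nm, with IC50 from dose–response analysis.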
# MDA-MB-231 = assay: Cytotoxicity against human MDA-MB-231 cells assessed as reduction in cell viability incubated for 96 hrs by MTT assay; type: functional, cell-based; settings: MDA-MB-231, 96 h
# Outline: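 Triple-negative breast line MDA MB231 was grown as monolayer at 37 °C under humidified 5% CO2 and plated at 5000–20 000 cells/well depending on line. After 24 h, compound was added in triplicate, with doxorubicin as positive control. Cells were exposed continuously for 96 h, then MTT colorimetry read at 570 nm. IC50 came from dose–response fitting.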
# NCI-H1975 = assay: Cytotoxicity against human NCI-H1975 cells assessed as reduction in cell viability incubated for 96 hrs by MTT assay; type: functional, cell-based; settings: NCI-H1975, 96 h
# Outline: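 NSCLC NCI H1975 cells were maintained in RPMI 1640 with 10% v/v FBS and 1% penicillin–streptomycin at 37 °C, humidified 5% CO2. Cells were seeded at 5000–20 000 per well, given 24 h, then dosed in triplicate for 96 h with doxorubicin as positive control. Viability was measured by MTT at 570 nm, and IC50 was obtained from dose–response curves.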
SMILES,IC50 (MIA PaCa-2),IC50 (HeLa),IC50 (WI-38),IC50 (MDA-MB-231),IC50 (NCI-H1975)
COc1cccc2c1C(=O)c1c(O)c3c(c(O)c1C2=O)C[C@@](O)(C(=O)CO)C[C@@H]3O[C@H]1C[C@H](N)[C@H](O)[C@H](C)O1 [DOXORUBICIN],40 nM,50 nM,350 nM,70 nM,30 nM
COc1cc(O)cc2c1C(=O)c1cnc(C)cc1C2=O,980 nM,960 nM,5840 nM,1510 nM,610 nM
COc1cc(O)c2c(c1)C(=O)C1=C(COC(C)(O)C1)C2=O (stereo not given),20500 nM,10300 nM,54300 nM,30700 nM,27700 nM
COc1c(O)cc(O)c2c1C(=O)c1cc(C)ncc1C2=O,640 nM,710 nM,6420 nM,730 nM,340 nM
